Tests used:
[1] = test system: patients with advanced solid tumors; assay: Phase 1 safety and tolerability; assay type: in vivo, human; conditions: any cycle, N = 36
Procedure, shortened: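 Adults (≥18 y) with locally advanced or metastatic solid tumours who had failed available therapy. They took oral test compound at 0.3–100 mg once daily alone for 28 days (cycle 0), then with IV anti-CCR4 antibody 1 mg/kg weekly (cycle 1) and every 2 weeks thereafter. AEs were coded by MedDRA 19.0 and graded by CTCAE 4.03, with relatedness judged by investigators. The DLT window was 56 days. Patients receiving any dose were counted as frequency and percentage.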

[2] = test system: patients with mycosis fungoides or Sézary syndrome; conditions: cited from earlier work
[3] = 184 mogamulizumab-treated patients, MAVORIC

For “mogamulizumab: recombinant, humanized monoclonal antibody of immunoglobulin G1-κ targeting CCR4”, the “IRRs related (TRAE) to the named drug, patients” value [1] was 39%, the “drug eruption related (TRAE) to the named drug, patients” value [1] was 50% and the “nausea related (TRAE) to the named drug, patients” value [1] was 14%. The “IRRs, patients” value [2, 3] was 33%, the “drug eruptions, patients” value [2, 3] was 24% and the “long-term responders who experienced drug eruptions” value ([2]; post hoc analysis of MAVORIC) was 60%.

Reference: PMC12178318 (Cancer, 2025)
